According to ChEMBL document CHEMBL4622950, “The synthesis and antituberculosis activity of 5-alkynyl uracil derivatives” (Bioorg Med Chem Lett, 2020):
≈ marks a conversion by molar mass, not a printed value.

Key:
[1] = test system: Mycobacterium tuberculosis; assay: Antitubercular activity against Mycobacterium bovis BCG assessed as bacterial growth inhibition at 10 ug/ml by MABA relative to control; assay type: functional; details: variant bovis BCG, read-out: GI
[2] = test system: Mycobacterium tuberculosis; assay: Antitubercular activity against Mycobacterium bovis BCG assessed as bacterial growth inhibition by alamar blue staining based assay; assay type: functional; details: variant bovis BCG
Outline: (§1)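 Whole-cell growth inhibition of Mycobacterium bovis and M. tuberculosis H37Ra, read quantitatively by Microplate Alamar Blue Assay (alamar blue reagent). Compounds were tested across 1 to 100 µg/ml. Activity was expressed as MIC50 (µg/ml) from this concentration series.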

[3] = test system: Mycobacterium tuberculosis; assay: Antitubercular activity against Mycobacterium bovis BCG assessed as bacterial growth inhibition at 50 ug/ml by MABA relative to control; assay type: functional; details: variant bovis BCG, read-out: GI
[4] = test system: Mycobacterium tuberculosis; assay: Antitubercular activity against Mycobacterium bovis BCG assessed as bacterial growth inhibition at 100 ug/ml by MABA relative to control; assay type: functional; details: variant bovis BCG, read-out: GI
[5] = test system: Mycobacterium tuberculosis; assay: Antitubercular activity against Mycobacterium bovis BCG assessed as bacterial growth inhibition at 5 ug/ml by MABA relative to control; assay type: functional; details: variant bovis BCG, read-out: GI
[6] = test system: Mycobacterium tuberculosis; assay: Antitubercular activity against Mycobacterium bovis BCG assessed as bacterial growth inhibition at 50 to 100 ug/ml by MABA relative to control; assay type: functional, variant bovis BCG
[7] = test system: Mycobacterium tuberculosis; assay: Antitubercular activity against Mycobacterium bovis BCG assessed as bacterial growth inhibition by MABA relative to control; assay type: functional, variant bovis BCG; outline: as §1
[8] = test system: Mycobacterium tuberculosis; assay: Antitubercular activity against Mycobacterium bovis BCG assessed as bacterial growth inhibition at 1 to 5 ug/ml by MABA relative to control; assay type: functional, variant bovis BCG
[9] = test system: Mycobacterium tuberculosis; assay: Antitubercular activity against Mycobacterium bovis BCG assessed as bacterial growth inhibition at 10 to 50 ug/ml by MABA relative to control; assay type: functional, variant bovis BCG
[10] = test system: Mycobacterium tuberculosis; assay: Antitubercular activity against Mycobacterium bovis BCG assessed as bacterial growth inhibition at 1 ug/ml by MABA relative to control; assay type: functional; details: variant bovis BCG, read-out: GI
[11] = test system: Mycobacterium tuberculosis; assay: Antitubercular activity against Mycobacterium bovis BCG assessed as bacterial growth inhibition at 25 ug/ml by MABA relative to control; assay type: functional; details: variant bovis BCG, read-out: GI

CCCCCCC#Cc1cn([C@@H]2O[C@H](CO)[C@@H](O)[C@H]2O)c(=O)[nH]c1=O
inhibition of growth at 10 µg/mL [1]: 0%
MIC50 [2]: < 50 mg/L
inhibition of growth at 50 µg/mL [3]: 0%
inhibition of growth at 100 µg/mL [4]: 60%

N[C@@H]1CONC1=O [CYCLOSERINE]
inhibition of growth at 10 µg/mL [1]: 71%
MIC50 [2]: 5.1 mg/L (≈ 50 µM)
inhibition of growth at 5 µg/mL [5]: 50%

O=c1[nH]cc(C#Cc2ccccc2)c(=O)[nH]1
inhibition of growth at 10 µg/mL [1]: 40%
MIC50 [2]: 17.4 mg/L (≈ 82 µM)
growth inhibition (GI) [6]: 90%

CCCCCCC#Cc1c[nH]c(=O)[nH]c1=O
growth inhibition (GI) [7]: 0%

O=c1[nH]cc(C#CC(O)c2ccccc2)c(=O)[nH]1 (stereo not drawn)
growth inhibition (GI) [8]: 50%
inhibition of growth at 10 µg/mL [1]: 80%
MIC50 [2]: 3.1 mg/L (≈ 12.8 µM)
growth inhibition (GI) [6]: 90%

O=c1[nH]cc(C#CC2CCCCC2)c(=O)[nH]1
growth inhibition (GI) [8]: 50%
growth inhibition (GI) [9]: 75%
MIC50 [2]: 2.5 mg/L (≈ 11.5 µM)
inhibition of growth at 100 µg/mL [4]: 90%

O=c1[nH]cc(C#CC2CC2)c(=O)[nH]1
growth inhibition (GI) [9]: 60%
MIC50 [2]: 7.8 mg/L (≈ 44.3 µM)
inhibition of growth at 100 µg/mL [4]: 80%

O=c1[nH]c(=O)n([C@@H]2O[C@H](CO)[C@@H](O)[C@H]2O)cc1C#CC(O)c1ccccc1 (stereo partly drawn)
growth inhibition (GI) [8]: 100%
MIC50 [2]: 1.4 mg/L (≈ 3.74 µM)

O=c1[nH]c(=O)n([C@@H]2O[C@H](CO)[C@@H](O)[C@H]2O)cc1C#Cc1ccccc1
growth inhibition (GI) [8]: 50%
inhibition of growth at 10 µg/mL [1]: 75%
MIC50 [2]: 2.7 mg/L (≈ 7.84 µM)
growth inhibition (GI) [6]: 90%

CC#Cc1c[nH]c(=O)[nH]c1=O
growth inhibition (GI) [7]: 0%

O=c1[nH]c(=O)n([C@@H]2O[C@H](CO)[C@@H](O)[C@H]2O)cc1C#CC1CC1
growth inhibition (GI) [8]: 50%
MIC50 [2]: 2.4 mg/L (≈ 7.78 µM)
inhibition of growth at 100 µg/mL [4]: 90%

CCCCC#Cc1c[nH]c(=O)[nH]c1=O
growth inhibition (GI) [7]: 0%

NNC(=O)c1ccncc1 [ISONIAZID]
inhibition of growth at 1 µg/mL [10]: 100%
MIC50 [2]: 0.9 mg/L (≈ 6.56 µM)

C[Si](C)(C)C#Cc1c[nH]c(=O)[nH]c1=O
MIC50 [2]: 100 mg/L (≈ 480 µM)
inhibition of growth at 100 µg/mL [4]: 50%

O=c1[nH]c(=O)n([C@@H]2O[C@H](CO)[C@@H](O)[C@H]2O)cc1C#CC1CCCCC1
inhibition of growth at 25 µg/mL [11]: 60%
growth inhibition (GI) [8]: 10%
MIC50 [2]: 19.2 mg/L (≈ 54.8 µM)
inhibition of growth at 100 µg/mL [4]: 90%

CCCCC#Cc1cn([C@@H]2O[C@H](CO)[C@@H](O)[C@H]2O)c(=O)[nH]c1=O
inhibition of growth at 10 µg/mL [1]: 0%
MIC50 [2]: 50 mg/L (≈ 154 µM)
inhibition of growth at 50 µg/mL [3]: 0%
inhibition of growth at 100 µg/mL [4]: 50%

CCC#Cc1c[nH]c(=O)[nH]c1=O
growth inhibition (GI) [7]: 0%

CO[C@H]1/C=C/O[C@@]2(C)Oc3c(C)c(O)c4c(O)c(c(/C=N/N5CCN(C)CC5)c(O)c4c3C2=O)NC(=O)/C(C)=C\C=C\[C@H](C)[C@H](O)[C@@H](C)[C@@H](O)[C@@H](C)[C@H](OC(C)=O)[C@@H]1C [RIFAMPIN]
inhibition of growth at 1 µg/mL [10]: 100%
MIC50 [2]: 0.8 mg/L (≈ 0.972 µM)
